The structures appear in SMILES notation. The source made the active and inactive calls. The rule behind the calls is not given here.

This note sets out measurements from ChEMBL document CHEMBL4622927, “6,6'-Aryl trehalose analogs as potential Mincle ligands” (Bioorg Med Chem, 2020).

For one assay, the system named is PBMC. In words: Induction of IL-6 production in human PBMC measured after 18 to 24 hrs at 0.01 to 100 uM by ELISA. The class given is functional, cell-based. An outline of the steps:
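Freshly Ficoll-isolated PBMCs from healthy adult donors, in RPMI with 5% autologous plasma and counted as viable cells by trypan blue, added to wells with compounds serially diluted in ethanol and dried on. Incubation 18–24 h at 37 °C/5% CO2. Supernatant IL-6 measured by ELISA, read at 450 nm; n=3 independent donors, mean ± SEM.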

The target in assay [1] is T1, C-type lectin domain family 4 member E (Homo sapiens) (UniProt Q9ULY5).
T1 sequence (whole entry): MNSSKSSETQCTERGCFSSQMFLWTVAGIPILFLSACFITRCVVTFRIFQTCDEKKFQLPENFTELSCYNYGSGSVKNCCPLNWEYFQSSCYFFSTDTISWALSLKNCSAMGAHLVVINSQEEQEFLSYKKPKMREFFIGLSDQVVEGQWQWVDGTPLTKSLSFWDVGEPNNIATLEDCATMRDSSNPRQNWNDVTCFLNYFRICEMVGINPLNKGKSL
In words: Agonist activity at human Mincle receptor expressed in HEK cells cotransfected with NF-kappaB SEAP reporter gene assessed as increase in production of SEAP at 20 uM measured after 18 to 24 hrs by SEAP reporter gene-based spectrophotometric method. The class given is cell-based. A digest of the protocol:
(§1)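 Compounds serially diluted in EtOH; 10x final concentration coated on well bottoms and solvent evaporated >1 h. HEK-Blue hMincle cells with NF-κB-driven SEAP reporter, grown in DMEM/10% FBS with blasticidin, puromycin and CLR selection, added at 3 × 10^5 cells/well. 18–24 h at 37 °C. HEK-Blue Detection, OD 620–655 nm, fold change over vehicle; n=3. HEK null cells as counter-screen.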
For orientation: In a reporter assay the amount or activity of a reporter protein is the signal.

The target of assay [2] is T1, C-type lectin domain family 4 member E (Homo sapiens). As to the kind of experiment: Agonist activity at human Mincle receptor expressed in HEK cells cotransfected with NF-kappaB SEAP reporter gene assessed as increase in production of SEAP measured after 18 to 24 hrs by SEAP reporter gene-based spectrophotometric method. The class given is cell-based. An outline of the steps:
as §1

Regarding `Cc1ccc(C(=O)OC[C@H]2O[C@H](O[C@H]3O[C@H](COC(=O)c4ccc(C)cc4C(F)(F)F)[C@@H](O)[C@H](O)[C@H]3O)[C@H](O)[C@@H](O)[C@@H]2O)c(C(F)(F)F)c1`, the outcome in the assay with PBMC was inactive.

As for `O=C(OC[C@H]1O[C@H](O[C@H]2O[C@H](COC(=O)c3cc(C(F)(F)F)ccc3O)[C@@H](O)[C@H](O)[C@H]2O)[C@H](O)[C@@H](O)[C@@H]1O)c1cc(C(F)(F)F)ccc1O`, the outcome with PBMC was inactive.

As to `O=C(Cc1ccccc1C(F)(F)F)OC[C@H]1O[C@H](O[C@H]2O[C@H](COC(=O)Cc3ccccc3C(F)(F)F)[C@@H](O)[C@H](O)[C@H]2O)[C@H](O)[C@@H](O)[C@@H]1O`, in the assay on PBMC, the result was inactive. In assay [1], the outcome was Active.

In the case of `O=C(OC[C@H]1O[C@H](O[C@H]2O[C@H](COC(=O)c3c(C(F)(F)F)cccc3C(F)(F)F)[C@@H](O)[C@H](O)[C@H]2O)[C@H](O)[C@@H](O)[C@@H]1O)c1c(C(F)(F)F)cccc1C(F)(F)F`, in the assay with PBMC, the result was Active. Further, in assay [2], the Activity result was “Dose-dependent effect”. For the molecule `O=C(OC[C@H]1O[C@H](O[C@H]2O[C@H](COC(=O)c3ccccc3C(F)(F)F)[C@@H](O)[C@H](O)[C@H]2O)[C@H](O)[C@@H](O)[C@@H]1O)c1ccccc1C(F)(F)F`, the result in the assay on PBMC was Active. In assay [2], the Activity entry was “Dose-dependent effect”.

As for `CCCCCCCCCCCCCCCCCCCCCC(=O)OC[C@H]1O[C@H](O[C@H]2O[C@H](COC(=O)CCCCCCCCCCCCCCCCCCCCC)[C@@H](O)[C@H](O)[C@H]2O)[C@H](O)[C@@H](O)[C@@H]1O`, the Activity result in assay [2] is “Dose-dependent effect”. Consider `COc1ccc(C(F)(F)F)cc1C(=O)OC[C@H]1O[C@H](O[C@H]2O[C@H](COC(=O)c3cc(C(F)(F)F)ccc3OC)[C@@H](O)[C@H](O)[C@H]2O)[C@H](O)[C@@H](O)[C@@H]1O`, for which, in the assay on PBMC, the result was inactive. For the same molecule, the Activity result in assay [2] is “Dose-dependent effect”. Regarding `O=C(OC[C@H]1O[C@H](O[C@H]2O[C@H](COC(=O)c3cccc(C(F)(F)F)c3O)[C@@H](O)[C@H](O)[C@H]2O)[C@H](O)[C@@H](O)[C@@H]1O)c1cccc(C(F)(F)F)c1O`, the result in the assay with PBMC was inactive. Regarding `O=C(OC[C@H]1O[C@H](O[C@H]2O[C@H](COC(=O)c3cc([N+](=O)[O-])cc([N+](=O)[O-])c3)[C@@H](O)[C@H](O)[C@H]2O)[C@H](O)[C@@H](O)[C@@H]1O)c1cc([N+](=O)[O-])cc([N+](=O)[O-])c1`, the result in the assay with PBMC was Active. As to `COc1ccc(C(=O)OC[C@H]2O[C@H](O[C@H]3O[C@H](COC(=O)c4ccc(OC)cc4C(F)(F)F)[C@@H](O)[C@H](O)[C@H]3O)[C@H](O)[C@@H](O)[C@@H]2O)c(C(F)(F)F)c1`, the result with PBMC was inactive.
